According to ChEMBL document CHEMBL4373718, “Germacrane Sesquiterpenoids as a New Type of Anticardiac Fibrosis Agent Targeting Transforming Growth Factor β Type I Receptor” (J Med Chem, 2019):
The source made the active and inactive calls. No cut-off for these calls is given here.

Tests used:
[1] = target: T1, TGF-beta receptor type-1 (Rattus norvegicus) (UniProt P80204); assay: Inhibition of TGFbeta1 receptor in TGFbeta1-stimulated Sprague-Dawley rat cardiac fibroblasts assessed as reduction in fibronectin mRNA expression at 2.5 to 10 uM measured after 12 hrs by qRT-PCR analysis
T1 sequence (whole entry): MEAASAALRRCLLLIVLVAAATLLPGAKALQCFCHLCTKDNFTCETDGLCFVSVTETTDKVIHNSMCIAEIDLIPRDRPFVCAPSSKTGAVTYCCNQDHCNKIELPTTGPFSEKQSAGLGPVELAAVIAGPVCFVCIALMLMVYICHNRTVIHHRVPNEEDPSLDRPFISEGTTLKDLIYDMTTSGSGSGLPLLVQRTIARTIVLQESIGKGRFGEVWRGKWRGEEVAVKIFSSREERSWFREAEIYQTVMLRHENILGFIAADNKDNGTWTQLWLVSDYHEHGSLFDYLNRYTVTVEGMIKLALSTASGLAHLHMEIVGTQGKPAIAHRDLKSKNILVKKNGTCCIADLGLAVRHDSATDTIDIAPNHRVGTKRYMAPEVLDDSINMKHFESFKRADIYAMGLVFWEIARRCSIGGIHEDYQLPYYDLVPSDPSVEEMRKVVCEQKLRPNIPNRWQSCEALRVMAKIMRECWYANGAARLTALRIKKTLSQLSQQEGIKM
Outline: (§1)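 Primary rat cardiac fibroblasts (3×10^5 per well) treated with compound plus 10 ng/mL TGFβ1 for 12 h. Total RNA extracted and target transcripts measured by SYBR Green qRT-PCR, normalized to GAPDH.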

[2] = target: T1, TGF-beta receptor type-1 (Rattus norvegicus); assay: Inhibition of TGFbeta1 receptor in TGFbeta1-stimulated Sprague-Dawley rat cardiac fibroblasts assessed as reduction in alpha-SMA mRNA expression at 2.5 to 10 uM measured after 12 hrs by qRT-PCR analysis; outline: as §1
[3] = target: T1, TGF-beta receptor type-1 (Rattus norvegicus); assay: Inhibition of TGFbeta1 receptor in TGFbeta1-stimulated Sprague-Dawley rat cardiac fibroblasts assessed as reduction in collagen 3 mRNA expression at 2.5 to 10 uM measured after 12 hrs by qRT-PCR analysis; outline: as §1
[4] = target: T1, TGF-beta receptor type-1 (Rattus norvegicus); assay: Inhibition of TGFbeta1 receptor in TGFbeta1-stimulated Sprague-Dawley rat cardiac fibroblasts assessed as reduction in Smad3 phosphorylation at 10 uM measured after 5 to 30 mins by Western blot analysis
[5] = target: T1, TGF-beta receptor type-1 (Rattus norvegicus); assay: Inhibition of TGFbeta1 receptor in TGFbeta1-stimulated Sprague-Dawley rat cardiac fibroblasts assessed as reduction in Smad2 nuclear translocation at 10 uM measured after 5 mins by DAPI staining-based laser confocal microscopic analysis
Outline: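 Primary rat cardiac fibroblasts treated with 10 µM compound plus 10 ng/mL TGFβ1 for 5 min. Fixed in 4% PFA, permeabilized with 0.1% Triton X-100, blocked with goat serum. Stained with anti-Smad2 or anti-Smad3 overnight at 4 °C, then Alexa 594 secondary and DAPI nuclear stain. Imaged by confocal microscopy.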

[6] = target: T2, TGF-beta receptor type-1 (Homo sapiens, UniProt P36897); assay: Inhibition of recombinant human N-terminal GST-tagged TGFbeta1 receptor (80 to end residues) expressed in baculovirus infected Sf9 insect cells using casein as substrate measured after 2 hrs by ADP-Glo assay
T2 sequence (P36897 whole entry): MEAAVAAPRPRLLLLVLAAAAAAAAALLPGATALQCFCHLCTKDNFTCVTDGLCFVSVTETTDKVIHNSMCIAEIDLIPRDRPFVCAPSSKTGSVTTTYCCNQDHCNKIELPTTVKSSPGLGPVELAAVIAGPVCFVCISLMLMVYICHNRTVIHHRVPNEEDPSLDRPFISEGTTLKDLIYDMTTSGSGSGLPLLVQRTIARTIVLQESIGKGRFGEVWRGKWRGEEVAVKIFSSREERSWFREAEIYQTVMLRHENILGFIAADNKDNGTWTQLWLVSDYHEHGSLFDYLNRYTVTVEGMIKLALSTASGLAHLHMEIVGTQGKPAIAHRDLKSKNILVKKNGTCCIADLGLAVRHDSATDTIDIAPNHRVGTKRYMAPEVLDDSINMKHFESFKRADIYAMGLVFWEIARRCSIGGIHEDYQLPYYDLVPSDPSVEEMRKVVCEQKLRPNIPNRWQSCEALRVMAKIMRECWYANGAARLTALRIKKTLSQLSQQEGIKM

[7] = system: Rattus norvegicus; assay: Antifibrotic activity in abdominal aortic constriction Sprague-Dawley rat model of cardiac fibrosis assessed as diastolic left ventricular internal diameter at 5 mg/kg, ip administered once daily for 4 weeks measured post-last dose by echocardiography (reference value: 7.60 +/- 0.63 mm); type: functional

For C=C(C)[C@@H]1C/C=C(\C)C(=O)CCC2=C[C@@H]1OC2=O, the inhibition [1] was “Active”, the inhibition [2] was “Active” and the inhibition [3] was “Active”. For the same compound, the inhibition [4] was “Active”, the inhibition [5] was “Active” and the IC50 [6] was 14.9 nM. For the same compound, the Activity [7] was 8.3 mm.
